From ChEMBL document CHEMBL3272285, “A potential amphetamine antagonist, adamantanamine derivative of fluphenazine” (J Med Chem, 1976) come the findings set out here.

In data set [1] the test system is Rattus norvegicus. The experiment in a line: Inhibition of d-amphetamine-induced increase shock avoidance response in Sprague-Dawley rat at 70 mg/kg, sc on day 4, drug administered prior to 2 mg/kg d-amphetamine challenge on 1,2,4 and 7th day relative to control. Format: functional. Set-up: scale not given: the % may be the effect or the level left. In a few lines: (§1)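 Rats were pretreated sc with 0.1 mmol of the dihydrochloride 1, 2, 4 or 7 days before 2 mg/kg d-amphetamine sulfate, in groups of five. Each was placed in a shuttle box 30 min after amphetamine and ran one session. Light and tone came on a variable interval 60-s schedule, with shock 5 s later; a trial ended without response 30 s after shock onset. Avoidances over 50 trials were scored as % of an amphetamine-only control group.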

Data set [2] relates to Rattus norvegicus. The experiment in a line: Inhibition of d-amphetamine-induced increase spontaneous locomotor activity in Sprague-Dawley rat at 70 mg/kg, sc on day 4, drug administered prior to 2 mg/kg d-amphetamine challenge on 1,2,4 and 7th day relative to control. Format: functional. On the set-up: scale not given: the % may be the effect or the level left. Put shortly:
(§2)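 After the initial drug injections, with a sesame oil vehicle group as control, rats got 2 mg/kg d-amphetamine in saline on days 1, 2, 4 and 7. Motor activity was recorded with an electronic motility meter for 30 min immediately after each amphetamine dose, at the same time of day. Counts are expressed as % of the vehicle control group.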

Data set [3] concerns Rattus norvegicus. In words: Toxicity in Sprague-Dawley rat assessed as sedation effect at 70 mg/kg, sc for 2 days. It counts as organism-based. Set-up: dose 70 mg/kg, route subcutaneous. The settings on record: in vivo, 48 h.
In data set [4] the test system is Rattus norvegicus. In words: Toxicity in Sprague-Dawley rat assessed as spontaneous locomotor activity at 70 mg/kg, sc on day 1 relative to control. Set-up: dose 70 mg/kg, route subcutaneous. The settings on record: in vivo. It counts as organism-based.
Data set [5] has as its system Rattus norvegicus. In words: Toxicity in Sprague-Dawley rat assessed as spontaneous locomotor activity at 70 mg/kg, sc on day 7 relative to control. It counts as organism-based. On the set-up: dose 70 mg/kg, route subcutaneous. The following applies: in vivo.
Data set [6] deals with Rattus norvegicus. The experiment in a line: Toxicity in Sprague-Dawley rat assessed as spontaneous locomotor activity at 70 mg/kg, sc on day 4 relative to control. Format: organism-based. On the set-up: dose 70 mg/kg, route subcutaneous. The following applies: in vivo.
Data set [7] has as its system Rattus norvegicus. In words: Inhibition of d-amphetamine-induced increase shock avoidance response in Sprague-Dawley rat at 70 mg/kg, sc on day 2, drug administered prior to 2 mg/kg d-amphetamine challenge on 1,2,4 and 7th day relative to control. On the set-up: scale not given: the % may be the effect or the level left. It counts as functional. In a few lines: as §1

Data set [8] relates to Rattus norvegicus. The experiment in a line: Inhibition of d-amphetamine-induced increase spontaneous locomotor activity in Sprague-Dawley rat at 70 mg/kg, sc on day 7, drug administered prior to 2 mg/kg d-amphetamine challenge on 1,2,4 and 7th day relative to control. Set-up: scale not given: the % may be the effect or the level left. Format: functional. Put shortly:
as §2

Data set [9] has as its system Rattus norvegicus. The experiment in a line: Toxicity in Sprague-Dawley rat assessed as shock avoidance response at 70 mg/kg, sc on day 1 relative to d-amphetamine. Format: organism-based. On the set-up: dose 70 mg/kg, route subcutaneous. The following applies: in vivo.
Data set [10] concerns Rattus norvegicus. In words: Toxicity in Sprague-Dawley rat assessed as shock avoidance response at 70 mg/kg, sc on day 2 relative to d-amphetamine. It counts as organism-based. Set-up: dose 70 mg/kg, route subcutaneous. The settings on record: in vivo.
For data set [11], the system named is Rattus norvegicus. The experiment in a line: Toxicity in Sprague-Dawley rat assessed as spontaneous locomotor activity at 70 mg/kg, sc on day 2 relative to control. Set-up: dose 70 mg/kg, route subcutaneous. Format: organism-based. The following applies: in vivo.
For data set [12], the system named is Rattus norvegicus. The experiment in a line: Inhibition of d-amphetamine-induced increase shock avoidance response in Sprague-Dawley rat at 70 mg/kg, sc on day 1, drug administered prior to 2 mg/kg d-amphetamine challenge on 1,2,4 and 7th day relative to control. Set-up: scale not given: the % may be the effect or the level left. It counts as functional. Put shortly: as §1

Data set [13] deals with Rattus norvegicus. In words: Toxicity in Sprague-Dawley rat assessed as shock avoidance response at 70 mg/kg, sc on day 7 relative to d-amphetamine. Set-up: dose 70 mg/kg, route subcutaneous. The following applies: in vivo. It counts as organism-based.
In data set [14] the test system is Rattus norvegicus. The experiment in a line: Inhibition of d-amphetamine-induced increase spontaneous locomotor activity in Sprague-Dawley rat at 70 mg/kg, sc on day 1, drug administered prior to 2 mg/kg d-amphetamine challenge on 1,2,4 and 7th day relative to control. Format: functional. Set-up: scale not given: the % may be the effect or the level left. Put shortly:
as §2

The test system of data set [15] is Rattus norvegicus. The experiment in a line: Inhibition of d-amphetamine-induced increase spontaneous locomotor activity in Sprague-Dawley rat at 70 mg/kg, sc on day 2, drug administered prior to 2 mg/kg d-amphetamine challenge on 1,2,4 and 7th day relative to control. Format: functional. Set-up: scale not given: the % may be the effect or the level left. Put shortly: as §2

Data set [16] deals with Rattus norvegicus. The experiment in a line: Inhibition of d-amphetamine-induced increase shock avoidance response in Sprague-Dawley rat at 70 mg/kg, sc on day 7, drug administered prior to 2 mg/kg d-amphetamine challenge on 1,2,4 and 7th day relative to control. Format: functional. On the set-up: scale not given: the % may be the effect or the level left. In a few lines: as §1

Data set [17] concerns Rattus norvegicus. The experiment in a line: Toxicity in Sprague-Dawley rat assessed as shock avoidance response at 70 mg/kg, sc on day 4 relative to d-amphetamine. Format: organism-based. The settings on record: in vivo. Set-up: dose 70 mg/kg, route subcutaneous.

Regarding `Cl.O=C(NC12CC3CC(CC(C3)C1)C2)OCCN1CCN(CCCN2c3ccccc3Sc3ccc(C(F)(F)F)cc32)CC1`, the Activity in the data set on Rattus norvegicus [1] was 61.8%; with Rattus norvegicus [2], 71.2%; with Rattus norvegicus [3], “Toxic”; with Rattus norvegicus [4], 52.8%; in the data set on Rattus norvegicus [5] it was 26.6%; in the data set with Rattus norvegicus [6], 29.6%. Besides, the Activity in the data set with Rattus norvegicus [7] came to 47%; in the data set on Rattus norvegicus [8], 101.2%; with Rattus norvegicus [9] it was 71.5%; in the data set with Rattus norvegicus [10], 82.2%; in the data set on Rattus norvegicus [11], 47.8%; in the data set on Rattus norvegicus [12] it was 16.7%. The Activity is 72% with Rattus norvegicus [13]; 55.7% in the data set on Rattus norvegicus [14]; 51.9% in the data set on Rattus norvegicus [15]; 92.5% with Rattus norvegicus [16]; 90.9% with Rattus norvegicus [17].
